Results taken from ChEMBL document CHEMBL5303300, “EUbOPEN Chemogenomics Library - Multiplex” (2023).
Values joined by “and” are separate entries in the source; they are usually repeats but may differ in a detail not shown here. Equal entries are not always repeated.

Test system: Fibroblast
Assay: Multiplex assay against human fibroblast
Assay type: toxicity, cell-based
Conditions: number of replicates 2
Procedure, shortened: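 Compound was added to live cells that had been stained at seeding with Hoechst33342, BioTracker Green Microtubule Cytoskeleton Dye, MitoTracker Red and Annexin V Alexa Fluor 680, and imaging followed on a CQ1 microscope at 37°C and 5% CO2. CellPathfinder machine-learning gating divided cells into Hoechst high-intensity objects or normal cells, normal cells into healthy, pyknosed or fragmented nuclei, and pyknosed cells into mitotic or apoptotic. Tubulin, mitochondrial-mass and membrane-permeability phenotypes are per cents of healthy-nucleus cells.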

[1] = 12 h, 1 µM, compound concentration 1 uM
[2] = 12 h, 10 µM, compound concentration 10 uM
[3] = 24 h, 1 µM, compound concentration 1 uM
[4] = 24 h, 10 µM, compound concentration 10 uM
[5] = 48 h, 1 µM, compound concentration 1 uM
[6] = 48 h, 10 µM, compound concentration 10 uM

Cc1cc(NC(=O)c2cccc(NC(=O)/C=C/CN(C)C)c2)ccc1Nc1nccc(-c2cccnc2)n1
Population Apoptotic (%) [1]: 39% and 33% | Population Fragmented Nuclei (%) [1]: 12% and 17% | Population Healthy Nuclei (%) [1]: 63% and 56% | Population Hoechst High Intensity Objects (%) [1]: 0% | Population Membrane Permeable-Phenotype (%) [1]: 9% and 11% | Population Mitochondria Different-Phenotype (%) [1]: 0% and 1% | Population Mitotic Cells (%) [1]: 60% and 66% | Population Normal (%) [1]: 100% | Population Pyknosed Nuclei (%) [1]: 24% and 25% | Population Tubulin-Different-Phenotype (%) [1]: 18% and 11% | Total Cell Count [1]: 190 and 197 | Population Apoptotic (%) [2]: 48% and 33% | Population Fragmented Nuclei (%) [2]: 4% and 10% | Population Healthy Nuclei (%) [2]: 53% and 56% | Population Hoechst High Intensity Objects (%) [2]: 0% | Population Membrane Permeable-Phenotype (%) [2]: 7% and 14% | Population Mitochondria Different-Phenotype (%) [2]: 8% and 2% | Population Mitotic Cells (%) [2]: 51% and 66% | Population Normal (%) [2]: 100% and 99% | Population Pyknosed Nuclei (%) [2]: 41% and 33% | Population Tubulin-Different-Phenotype (%) [2]: 77% and 50% | Total Cell Count [2]: 130 and 219 | Population Apoptotic (%) [3]: 47% and 40% | Population Fragmented Nuclei (%) [3]: 22% and 24% | Population Healthy Nuclei (%) [3]: 54% and 52% | Population Hoechst High Intensity Objects (%) [3]: 0% | Population Membrane Permeable-Phenotype (%) [3]: 5% and 3% | Population Mitochondria Different-Phenotype (%) [3]: 0% and 2% | Population Mitotic Cells (%) [3]: 52% and 59% | Population Normal (%) [3]: 100% | Population Pyknosed Nuclei (%) [3]: 23% | Population Tubulin-Different-Phenotype (%) [3]: 21% and 13% | Total Cell Count [3]: 230 and 222 | Population Apoptotic (%) [4]: 53% and 39% | Population Fragmented Nuclei (%) [4]: 11% | Population Healthy Nuclei (%) [4]: 36% and 51% | Population Hoechst High Intensity Objects (%) [4]: 0% | Population Membrane Permeable-Phenotype (%) [4]: 6% and 7% | Population Mitochondria Different-Phenotype (%) [4]: 18% and 13% | Population Mitotic Cells (%) [4]: 46% and 60% | Population Normal (%) [4]: 99% | Population Pyknosed Nuclei (%) [4]: 51% and 36% | Population Tubulin-Different-Phenotype (%) [4]: 81% and 63% | Total Cell Count [4]: 118 and 221 | Population Apoptotic (%) [5]: 68% and 75% | Population Fragmented Nuclei (%) [5]: 24% and 29% | Population Healthy Nuclei (%) [5]: 62% and 60% | Population Hoechst High Intensity Objects (%) [5]: 0% | Population Membrane Permeable-Phenotype (%) [5]: 6% and 4% | Population Mitochondria Different-Phenotype (%) [5]: 1% and 0% | Population Mitotic Cells (%) [5]: 31% and 25% | Population Normal (%) [5]: 100% and 99% | Population Pyknosed Nuclei (%) [5]: 13% and 10% | Population Tubulin-Different-Phenotype (%) [5]: 23% and 29% | Total Cell Count [5]: 237 and 239 | Population Apoptotic (%) [6]: 82% and 60% | Population Fragmented Nuclei (%) [6]: 14% | Population Healthy Nuclei (%) [6]: 30% and 39% | Population Hoechst High Intensity Objects (%) [6]: 0% | Population Membrane Permeable-Phenotype (%) [6]: 19% and 12% | Population Mitochondria Different-Phenotype (%) [6]: 22% and 15% | Population Mitotic Cells (%) [6]: 17% and 39% | Population Normal (%) [6]: 100% and 99% | Population Pyknosed Nuclei (%) [6]: 54% and 45% | Population Tubulin-Different-Phenotype (%) [6]: 80% and 78% | Total Cell Count [6]: 117 and 218

CC1(C)C(=O)N([C@H]2CCc3c(O)cccc32)c2nc(Nc3cccc(CN4CCCC4)c3)ncc21
Population Apoptotic (%) [1]: 38% and 68% | Population Fragmented Nuclei (%) [1]: 14% and 18% | Population Healthy Nuclei (%) [1]: 75% and 64% | Population Hoechst High Intensity Objects (%) [1]: 0% | Population Membrane Permeable-Phenotype (%) [1]: 5% | Population Mitochondria Different-Phenotype (%) [1]: 0% and 4% | Population Mitotic Cells (%) [1]: 61% and 31% | Population Normal (%) [1]: 100% | Population Pyknosed Nuclei (%) [1]: 9% and 17% | Population Tubulin-Different-Phenotype (%) [1]: 22% and 16% | Total Cell Count [1]: 136 and 183 | Population Apoptotic (%) [2]: 77% and 80% | Population Fragmented Nuclei (%) [2]: 22% and 20% | Population Healthy Nuclei (%) [2]: 43% and 42% | Population Hoechst High Intensity Objects (%) [2]: 1% | Population Membrane Permeable-Phenotype (%) [2]: 9% and 4% | Population Mitochondria Different-Phenotype (%) [2]: 16% and 12% | Population Mitotic Cells (%) [2]: 22% and 20% | Population Normal (%) [2]: 98% | Population Pyknosed Nuclei (%) [2]: 33% and 37% | Population Tubulin-Different-Phenotype (%) [2]: 67% and 54% | Total Cell Count [2]: 150 and 191 | Population Apoptotic (%) [3]: 62% and 70% | Population Fragmented Nuclei (%) [3]: 18% and 20% | Population Healthy Nuclei (%) [3]: 67% and 64% | Population Hoechst High Intensity Objects (%) [3]: 0% | Population Membrane Permeable-Phenotype (%) [3]: 5% and 2% | Population Mitochondria Different-Phenotype (%) [3]: 2% and 8% | Population Mitotic Cells (%) [3]: 37% and 29% | Population Normal (%) [3]: 99% | Population Pyknosed Nuclei (%) [3]: 13% and 15% | Population Tubulin-Different-Phenotype (%) [3]: 22% and 24% | Total Cell Count [3]: 118 and 154 | Population Apoptotic (%) [4]: 95% and 93% | Population Fragmented Nuclei (%) [4]: 25% and 22% | Population Healthy Nuclei (%) [4]: 16% | Population Hoechst High Intensity Objects (%) [4]: 0% and 1% | Population Membrane Permeable-Phenotype (%) [4]: 7% and 8% | Population Mitochondria Different-Phenotype (%) [4]: 21% and 33% | Population Mitotic Cells (%) [4]: 4% and 6% | Population Normal (%) [4]: 99% and 98% | Population Pyknosed Nuclei (%) [4]: 58% and 61% | Population Tubulin-Different-Phenotype (%) [4]: 46% and 79% | Total Cell Count [4]: 176 and 153 | Population Apoptotic (%) [5]: 69% and 79% | Population Fragmented Nuclei (%) [5]: 13% and 14% | Population Healthy Nuclei (%) [5]: 61% and 52% | Population Hoechst High Intensity Objects (%) [5]: 0% | Population Membrane Permeable-Phenotype (%) [5]: 18% and 15% | Population Mitochondria Different-Phenotype (%) [5]: 4% and 0% | Population Mitotic Cells (%) [5]: 30% and 20% | Population Normal (%) [5]: 100% and 99% | Population Pyknosed Nuclei (%) [5]: 24% and 32% | Population Tubulin-Different-Phenotype (%) [5]: 32% and 20% | Total Cell Count [5]: 105 and 132 | Population Apoptotic (%) [6]: 97% and 95% | Population Fragmented Nuclei (%) [6]: 15% and 19% | Population Healthy Nuclei (%) [6]: 17% | Population Hoechst High Intensity Objects (%) [6]: 2% | Population Membrane Permeable-Phenotype (%) [6]: 14% and 20% | Population Mitochondria Different-Phenotype (%) [6]: 28% and 40% | Population Mitotic Cells (%) [6]: 2% and 4% | Population Normal (%) [6]: 97% | Population Pyknosed Nuclei (%) [6]: 67% and 62% | Population Tubulin-Different-Phenotype (%) [6]: 61% and 64% | Total Cell Count [6]: 126 and 145

COCCNC1CCC(Nc2cc(-c3csc(NCC4(C#N)CCOCC4)n3)c(Cl)cn2)CC1 (stereo not drawn)
Population Apoptotic (%) [1]: 50% and 31% | Population Fragmented Nuclei (%) [1]: 7% and 12% | Population Healthy Nuclei (%) [1]: 73% and 67% | Population Hoechst High Intensity Objects (%) [1]: 0% | Population Membrane Permeable-Phenotype (%) [1]: 2% and 7% | Population Mitochondria Different-Phenotype (%) [1]: 1% and 2% | Population Mitotic Cells (%) [1]: 50% and 68% | Population Normal (%) [1]: 99% | Population Pyknosed Nuclei (%) [1]: 19% and 20% | Population Tubulin-Different-Phenotype (%) [1]: 13% and 12% | Total Cell Count [1]: 154 and 189 | Population Apoptotic (%) [2]: 48% and 47% | Population Fragmented Nuclei (%) [2]: 10% and 15% | Population Healthy Nuclei (%) [2]: 70% and 68% | Population Hoechst High Intensity Objects (%) [2]: 0% | Population Membrane Permeable-Phenotype (%) [2]: 12% and 13% | Population Mitochondria Different-Phenotype (%) [2]: 5% and 10% | Population Mitotic Cells (%) [2]: 51% and 52% | Population Normal (%) [2]: 99% and 100% | Population Pyknosed Nuclei (%) [2]: 18% and 16% | Population Tubulin-Different-Phenotype (%) [2]: 79% and 67% | Total Cell Count [2]: 219 and 209 | Population Apoptotic (%) [3]: 55% and 74% | Population Fragmented Nuclei (%) [3]: 10% and 4% | Population Healthy Nuclei (%) [3]: 71% and 80% | Population Hoechst High Intensity Objects (%) [3]: 0% | Population Membrane Permeable-Phenotype (%) [3]: 4% and 6% | Population Mitochondria Different-Phenotype (%) [3]: 3% and 0% | Population Mitotic Cells (%) [3]: 44% and 25% | Population Normal (%) [3]: 99% and 100% | Population Pyknosed Nuclei (%) [3]: 17% and 15% | Population Tubulin-Different-Phenotype (%) [3]: 20% and 19% | Total Cell Count [3]: 163 and 170 | Population Apoptotic (%) [4]: 53% and 65% | Population Fragmented Nuclei (%) [4]: 14% and 13% | Population Healthy Nuclei (%) [4]: 72% and 73% | Population Hoechst High Intensity Objects (%) [4]: 1% and 0% | Population Membrane Permeable-Phenotype (%) [4]: 11% | Population Mitochondria Different-Phenotype (%) [4]: 18% | Population Mitotic Cells (%) [4]: 46% and 34% | Population Normal (%) [4]: 98% and 100% | Population Pyknosed Nuclei (%) [4]: 12% | Population Tubulin-Different-Phenotype (%) [4]: 87% and 70% | Total Cell Count [4]: 206 and 210 | Population Apoptotic (%) [5]: 59% and 68% | Population Fragmented Nuclei (%) [5]: 9% and 11% | Population Healthy Nuclei (%) [5]: 57% and 55% | Population Hoechst High Intensity Objects (%) [5]: 0% | Population Membrane Permeable-Phenotype (%) [5]: 14% | Population Mitochondria Different-Phenotype (%) [5]: 3% and 1% | Population Mitotic Cells (%) [5]: 40% and 31% | Population Normal (%) [5]: 100% | Population Pyknosed Nuclei (%) [5]: 33% and 32% | Population Tubulin-Different-Phenotype (%) [5]: 30% and 22% | Total Cell Count [5]: 154 and 174 | Population Apoptotic (%) [6]: 54% and 76% | Population Fragmented Nuclei (%) [6]: 15% and 13% | Population Healthy Nuclei (%) [6]: 64% and 67% | Population Hoechst High Intensity Objects (%) [6]: 0% and 1% | Population Membrane Permeable-Phenotype (%) [6]: 12% and 10% | Population Mitochondria Different-Phenotype (%) [6]: 18% and 16% | Population Mitotic Cells (%) [6]: 45% and 23% | Population Normal (%) [6]: 99% | Population Pyknosed Nuclei (%) [6]: 20% and 19% | Population Tubulin-Different-Phenotype (%) [6]: 81% and 71% | Total Cell Count [6]: 207 and 200
